For experiment [1], the target named is G-protein coupled receptor 55 (Homo sapiens) (UniProt Q9Y2T6). The experiment is described as follows: Antagonist activity at human GPR55 expressed in CHO cells assessed as inhibition of LPI-induced beta-arrestin translocation after 90 mins by luminescence assay. The experiment is classed as cell-based. An outline of the steps:
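CHO cells expressing human GPR55; β-arrestin recruitment read as luminescence by β-galactosidase enzyme fragment complementation. LPI agonist curves run with and without test compound at 10 μM, giving a parallel shift from which KB was derived; single-point inhibition tested against LPI at 1 μM (100%). Three independent experiments in duplicate, means ± SEM.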

The target is the same in experiment [2]. The experiment is described as follows: Antagonist activity at human GPR55 expressed in CHO cells assessed as inhibition of LPI-induced beta-arrestin translocation at 10 uM after 90 mins by luminescence assay. The experiment is classed as cell-based. The procedure, abridged: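 Human GPR55 expressed recombinantly in CHO cells. β-Arrestin recruitment stimulated by LPI (1 μM) was read as luminescence by β-galactosidase enzyme fragment complementation. Test agents at 10 μM, extract at 50 μg/mL, with the LPI response set to 100%. KB derived from the rightward shift of the LPI concentration-response curve with antagonist present at 10 μM. Three independent experiments in duplicate.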

For experiment [3], the target named is T1, Fatty-acid amide hydrolase 1 (Rattus norvegicus) (UniProt P97612).
T1 sequence (whole entry): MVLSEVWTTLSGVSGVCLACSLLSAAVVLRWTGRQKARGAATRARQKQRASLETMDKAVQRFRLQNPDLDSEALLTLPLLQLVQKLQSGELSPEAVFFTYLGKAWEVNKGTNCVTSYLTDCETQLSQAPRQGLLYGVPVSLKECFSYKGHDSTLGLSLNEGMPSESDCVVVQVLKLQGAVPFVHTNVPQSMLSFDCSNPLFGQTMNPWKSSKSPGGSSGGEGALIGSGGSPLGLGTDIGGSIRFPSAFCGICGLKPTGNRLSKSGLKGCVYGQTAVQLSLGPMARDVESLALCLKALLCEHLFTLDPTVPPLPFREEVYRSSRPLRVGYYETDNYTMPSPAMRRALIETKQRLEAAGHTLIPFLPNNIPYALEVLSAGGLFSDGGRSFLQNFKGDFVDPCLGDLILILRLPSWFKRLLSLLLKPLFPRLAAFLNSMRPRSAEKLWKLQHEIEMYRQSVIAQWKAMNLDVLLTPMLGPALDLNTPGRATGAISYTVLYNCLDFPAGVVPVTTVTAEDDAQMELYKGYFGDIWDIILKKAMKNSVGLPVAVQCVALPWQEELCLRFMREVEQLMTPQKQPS
The experiment is described as follows: Inhibition of FAAH in rat brain microsome using pyrenylbutanamide as substrate after 60 mins by HPLC analysis. The experiment is classed as microsomes. An outline of the steps:
(§1)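 Rat brain preparations were used as the FAAH or MAGL enzyme source. Compounds were tested at 10 μM and the extract at 50 μg/mL, read as percent inhibition.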

Experiment [4] addresses T2, Cannabinoid receptor 1 (Homo sapiens, UniProt P21554). The experiment is described as follows: biochemical. The format is cell-based, CHO.
For experiment [5], the target named is T3, Cannabinoid receptor 2 (Homo sapiens, UniProt P34972). The experiment is described as follows: Displacement of [3H]CP55,940 from recombinant human CB2 receptor expressed in CHO cells after 2 hrs by liquid scintillation counting. The format is cell-based.
T3 sequence (P34972 whole entry): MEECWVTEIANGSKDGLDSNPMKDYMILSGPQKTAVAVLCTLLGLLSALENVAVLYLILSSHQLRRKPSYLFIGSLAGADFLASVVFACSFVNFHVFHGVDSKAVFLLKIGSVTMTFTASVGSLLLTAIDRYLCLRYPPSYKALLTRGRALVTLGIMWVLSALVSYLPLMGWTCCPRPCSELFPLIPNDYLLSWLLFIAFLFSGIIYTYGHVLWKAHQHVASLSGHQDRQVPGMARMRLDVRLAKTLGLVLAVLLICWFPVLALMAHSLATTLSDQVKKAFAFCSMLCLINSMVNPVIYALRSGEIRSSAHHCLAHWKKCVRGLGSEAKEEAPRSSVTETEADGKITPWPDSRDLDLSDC
Experiment [6] concerns the target T4, Monoglyceride lipase (Rattus norvegicus) (UniProt Q8R431).
T4 sequence (whole entry): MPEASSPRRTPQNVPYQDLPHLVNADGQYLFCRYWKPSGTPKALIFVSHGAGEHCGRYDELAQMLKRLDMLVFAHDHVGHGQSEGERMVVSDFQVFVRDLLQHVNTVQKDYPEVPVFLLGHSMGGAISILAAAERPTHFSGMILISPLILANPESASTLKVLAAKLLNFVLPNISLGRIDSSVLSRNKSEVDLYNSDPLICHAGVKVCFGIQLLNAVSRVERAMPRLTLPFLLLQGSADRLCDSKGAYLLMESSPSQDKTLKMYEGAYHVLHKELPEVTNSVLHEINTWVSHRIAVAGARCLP
The experiment is described as follows: Inhibition of MAGL in rat brain microsome using pyrenylbutanamide as substrate after 60 mins by HPLC analysis. The format is microsomes. The procedure, abridged: as §1

Experiment [7] deals with T3, Cannabinoid receptor 2. The experiment is described as follows: Agonist activity at recombinant human CB2 receptor expressed in CHO cells assessed as inhibition of forskolin-induced cAMP accumulation at 100 uM after 5 mins by cAMP-competition binding assay relative to CP55,940. The format is functional, cell-based. The procedure, abridged:
(§2)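 Forskolin (10 μM)-stimulated cAMP accumulation in CHO cells stably expressing the human CB1 or CB2 receptor. Test agents at 100 μM. Efficacy given as a percentage of the maximal effect of the full agonist CP55,940 (1 μM), taken as 100%. At least three independent experiments, each run in duplicate.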
A general note: Cyclic AMP is a second messenger, typically raised through Gs and lowered through Gi signalling.

The target in experiment [8] is T3, Cannabinoid receptor 2. The experiment is described as follows: Agonist activity at recombinant human CB2 receptor expressed in CHO cells assessed as inhibition of forskolin-induced cAMP accumulation after 5 mins by cAMP-competition binding assay. The experiment is classed as functional, cell-based.
Experiment [9] addresses T2, Cannabinoid receptor 1. The experiment is described as follows: Agonist activity at recombinant human CB1 receptor expressed in CHO cells assessed as inhibition of forskolin-induced cAMP accumulation at 100 uM after 5 mins by cAMP-competition binding assay relative to CP55,940. The experiment is classed as functional, cell-based. The procedure, abridged:
as §2

In experiment [10] the target is T2, Cannabinoid receptor 1. The experiment is described as follows: Agonist activity at recombinant human CB1 receptor expressed in CHO cells assessed as inhibition of forskolin-induced cAMP accumulation after 5 mins by cAMP-competition binding assay. The format is functional, cell-based.
In experiment [11] the target is T3, Cannabinoid receptor 2. The experiment is described as follows: Partial agonist activity at recombinant human CB2 receptor expressed in CHO cells assessed as inhibition of forskolin-induced cAMP accumulation at 100 uM after 5 mins by cAMP-competition binding assay relative to CP55,940. The format is functional, cell-based. The procedure, abridged: (§3)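 CHO cells recombinantly expressing human CB1 or CB2 receptor; forskolin (10 μM)-stimulated cAMP accumulation inhibited by test compound over a concentration range. Efficacy measured at 100 μM relative to the maximal effect of full agonist CP55,940 (1 μM) = 100%. EC50 from concentration-response curves; at least three independent experiments in duplicate, means ± SEM.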

The test system of experiment [12] is CHO. The experiment is described as follows: Ratio of EC50 for recombinant human CB1 receptor expressed in CHO cells to recombinant human CB2 receptor expressed in CHO cells assessed as inhibition of forskolin-induced cAMP accumulation. The experiment is classed as cell-based.
Experiment [13] addresses T2, Cannabinoid receptor 1. The experiment is described as follows: Partial agonist activity at recombinant human CB1 receptor expressed in CHO cells assessed as inhibition of forskolin-induced cAMP accumulation at 100 uM after 5 mins by cAMP-competition binding assay relative to CP55,940. The experiment is classed as functional, cell-based. An outline of the steps:
as §3

Experiment [14] concerns the target T3, Cannabinoid receptor 2. The following applies: CHO, 10 uM.

The source made the active and inactive calls. The rule behind the calls is not given here.

By Kb is commonly meant the affinity of an antagonist, worked out from how it opposes an agonist. For orientation: inhibition means the percentage by which the read-out fell short of the control. One may read the Ki as a measure of affinity in units of concentration, obtained from inhibition or displacement. Usually EC50 stands for the concentration giving half of the maximal effect.

T2 sequence (P21554 whole entry): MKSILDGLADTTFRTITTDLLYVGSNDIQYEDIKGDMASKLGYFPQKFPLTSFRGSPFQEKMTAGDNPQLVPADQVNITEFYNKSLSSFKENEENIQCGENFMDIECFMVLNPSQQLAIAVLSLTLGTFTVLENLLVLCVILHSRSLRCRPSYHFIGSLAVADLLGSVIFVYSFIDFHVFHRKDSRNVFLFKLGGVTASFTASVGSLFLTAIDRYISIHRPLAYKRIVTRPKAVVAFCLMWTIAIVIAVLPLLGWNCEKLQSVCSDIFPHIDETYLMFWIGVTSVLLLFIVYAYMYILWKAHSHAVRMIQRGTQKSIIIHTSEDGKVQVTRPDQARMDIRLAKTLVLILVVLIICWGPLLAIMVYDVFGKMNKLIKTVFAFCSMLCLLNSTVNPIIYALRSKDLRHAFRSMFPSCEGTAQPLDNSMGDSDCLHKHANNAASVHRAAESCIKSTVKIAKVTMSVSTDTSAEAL
G-protein coupled receptor 55 (Homo sapiens), sequence (Q9Y2T6 whole entry, the tested form may be a part): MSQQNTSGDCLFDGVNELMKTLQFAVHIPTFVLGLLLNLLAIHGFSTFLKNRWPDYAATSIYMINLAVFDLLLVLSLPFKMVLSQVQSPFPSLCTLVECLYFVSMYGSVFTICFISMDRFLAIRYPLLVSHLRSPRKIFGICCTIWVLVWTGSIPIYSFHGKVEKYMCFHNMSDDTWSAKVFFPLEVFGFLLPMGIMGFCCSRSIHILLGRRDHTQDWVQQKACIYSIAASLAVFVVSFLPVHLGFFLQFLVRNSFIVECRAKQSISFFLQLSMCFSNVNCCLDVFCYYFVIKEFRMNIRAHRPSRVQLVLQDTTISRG

On to `CCCCCCC(C)(C)c1ccc([C@@H]2C[C@H](O)CC[C@H]2CCCO)c(O)c1`, for which the Kb in [1] was found to be 1.89 µM. Moreover, the inhibition in [2] was found to be 92%.

For `C=CCc1ccc(O)c(-c2cc(CC(O)CO)ccc2O)c1` (racemic), the inhibition result in experiment [3] and in experiment [6] was “inactive” each time. The Ki in experiment [4] and in experiment [5] was more than 10 µM in each case. Moreover, in experiment [2], the inhibition came out at 4%.

Turning to `C/C=C/c1ccc(O)c(-c2cc(/C=C/C)ccc2O)c1`, the inhibition entry in [3] and in [6] was “inactive” in each case. Moreover, the Efficacy worked out at 55% in [7] and 134% in [9]. The inhibition constant (Ki) in experiment [4] is more than 10 µM; in [5] it was 3.14 µM. The half-maximal effective concentration (EC50) was 8.73 µM in experiment [8] and more than 10 µM in experiment [10]. Also, the inhibition in experiment [2] was 0%.

Regarding `C=CCc1ccc(O)c(-c2ccc(O)c(CC=C)c2)c1` [HONOKIOL], the inhibition result in experiment [3] and in experiment [6] was “inactive” each time. For the same molecule, the Efficacy stood at 0% in experiment [7] and 168% in [9]. Also, the inhibition constant (Ki) in [4] is 6.46 µM; in [5] it was 5.61 µM. Also, the concentration for a half-maximal effect (EC50) in [10] is more than 10 µM. For the same molecule, in [2], the inhibition was found to be 42%.

Consider `C=CCc1ccc(O)c(-c2cc(CC=C)ccc2O)c1` [MAGNOLOL], for which the inhibition entry in [3] and in experiment [6] was “inactive” each time. For the same molecule, the EC50 in [11] stood at 3.28 µM; in experiment [13] it was 18.3 µM. Further, the Efficacy came out at 31% in [7] and 62% in [9]. The Ki is 3.15 µM in experiment [4] and 1.44 µM in experiment [5]. Further, in [12], the Ratio EC50 is 6. Moreover, the inhibition in experiment [2] stood at 0%.

Turning to `CCCc1ccc(O)c(-c2cc(CCC)ccc2O)c1`, the inhibition entry in [3] and in [6] was “inactive” throughout. For the same molecule, the 50% effective concentration (EC50) in experiment [11] worked out at 0.17 µM; in experiment [10] it was 9.01 µM. Besides, the inhibition constant Ki in experiment [4] was determined as 2.26 µM; in [5], 0.416 µM. In addition, the results for the Efficacy in [9] and in experiment [14] were 124% and 49%, respectively. Also, in experiment [1], the Kb is 13.3 µM. The inhibition in experiment [2] worked out at 96%.
